Experimental data taken from PMC2736802 (Drug metabolism and disposition: the biological fate of …, 2008).
“Also recorded” adds a separate entry of the source. Like-named read-outs stand apart in the source and are kept apart here.

Columns and labels:
[1] = system: P450 3A4; format: biochemical, human; details: for % Activity Remaining: 50 μM CPE or 12 μM TFCPE; for loss in O-debenzylation activity: after a 20-min incubation compared with 0 min
In short: (§1)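 Purified P450 was reconstituted with reductase and held 20 min at room temperature, then diluted in 50 mM Hepes pH 7.5 with 2 mM GSH and 250 units catalase. Test compound was added (25–500 μM or 5–100 μM, in acetonitrile), then NADPH. Timed 9 pmol aliquots went into 50 μM BFC/1 mM NADPH in 200 mM phosphate pH 7.4 for 15 min at 37 °C. Fluorescence read at ex 409/em 530 nm; KI, kinact and t1/2 from double-reciprocal plots.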

[2] = system: P450 3A4; assay: LC-APCI-MS metabolite analysis with P450 3A4; format: in vitro ADME, human; details: incubation with P450 3A4 and NADPH
In short: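 P450 3A4 reconstituted with reductase and lipid, then incubated with the test compound and NADPH at 37°C for 60 min. Control and inactivated samples (900 pmol each) were extracted with ethyl acetate and dried under nitrogen. Analysis was by LC-APCI-MS with UV at 319 nm, full scans m/z 100–2000, and data-dependent MS/MS on the four most intense ions.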

[3] = system: dextromethorphan induced micrsomes; assay: Inactivation of dextromethorphan induced microsomes; format: biochemical; details: data not shown
In short: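 Human liver microsomes and dextromethorphan-induced microsomes (0.3 nmol) were incubated with test compound in the presence of catalase and GSH. Reactions were started with NADPH and sampled at 0, 5 and 12 min. Residual activity was measured by the BFC O-debenzylation fluorescence assay.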

[4] = system: P450 3A4; assay: Heme analysis of inactivated P450 3A4; format: biochemical, human; details: for % P450 Remaining by reduced-CO spectrum: 50 μM CPE or 12 μM TFCPE; for Residual Heme by HPLC: area under heme peak at 405 nm, control set to 100 %; for loss in heme: measured by HPLC, compared with the -NADPH control
In short: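 P450 3A4 was reconstituted and inactivated as in the activity assay (50 μM or 12 μM test compound, 20 min, ±NADPH). For reduced-CO spectra, 100 pmol went into 50 mM phosphate pH 7.4 with 40% glycerol and 0.6% Tergitol, was CO-bubbled and dithionite-reduced, and scanned at 400–500 nm. For heme, 100 pmol was run on C4 HPLC (30–90% acetonitrile, 0.1% TFA, 30 min) and the 405 nm peak area was set against control = 100%. Mean and S.D. of four experiments.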

[5] = system: P450 3A4; assay: Trapping of reactive intermediates formed by P450 3A4 with GSH; format: in vitro ADME, human; details: incubation with P450 3A4 in the presence of GSH and NADPH
In short: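 Reconstituted P450 3A4 (0.5 nmol, with reductase and lipid) was inactivated by the test compound plus NADPH in the presence of 10 mM GSH. Reactions were stopped with 10% trifluoroacetic acid (60 μl/ml sample). Separation used a C18 column in a 5% acetonitrile/0.1% acetic acid gradient. Detection was ESI MS: full scan m/z 150–1000 plus two dependent MS/MS scans at 35% collision energy, with fluorescence detection also used.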

[6] = system: P450 3A4; format: biochemical, human; details: substrate testosterone; reconstituted system
[7] = system: P450 3A4; assay: Formation of 7-hydroxycoumarin by P450 3A4; format: in vitro ADME, human; details: 30 min reaction
In short: (§2)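 P450 3A4 or 3A5 (expressed in E. coli, purified) was reconstituted with test compound. Reactions were started with 1 mM NADPH, run 30 min and stopped with 15% trichloroacetic acid. 7-Hydroxycoumarin was measured by C18 HPLC (isocratic 30% methanol, 0.2% acetic acid) with fluorescence detection (ex 350/em 453 nm). Quantified from peak areas against a 7-hydroxycoumarin standard curve.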

[8] = target: T1, P450 3A5 (Homo sapiens, UniProt P20815); format: biochemical; details: in the presence of NADPH
T1 sequence (P20815 whole entry): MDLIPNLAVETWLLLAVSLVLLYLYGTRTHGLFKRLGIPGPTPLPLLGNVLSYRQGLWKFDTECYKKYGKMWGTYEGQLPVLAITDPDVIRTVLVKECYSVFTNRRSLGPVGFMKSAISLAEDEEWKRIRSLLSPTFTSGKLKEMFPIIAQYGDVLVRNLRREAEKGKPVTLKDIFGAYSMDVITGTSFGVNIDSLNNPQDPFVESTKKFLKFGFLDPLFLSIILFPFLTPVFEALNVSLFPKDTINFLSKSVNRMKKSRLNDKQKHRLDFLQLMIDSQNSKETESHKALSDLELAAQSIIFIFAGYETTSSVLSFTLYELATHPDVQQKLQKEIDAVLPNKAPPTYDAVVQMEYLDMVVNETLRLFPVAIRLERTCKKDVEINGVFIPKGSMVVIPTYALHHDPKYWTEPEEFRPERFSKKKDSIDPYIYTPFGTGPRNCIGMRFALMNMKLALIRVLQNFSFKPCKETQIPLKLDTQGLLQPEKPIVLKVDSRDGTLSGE
In short: as §1

[9] = system: human liver microsomes; assay: Inactivation of human liver microsomes; format: biochemical; details: BFC assay; data not shown
[10] = target: T1, P450 3A5; assay: Formation of 7-hydroxycoumarin by P450 3A5; format: in vitro ADME; details: 30 min reaction
In short: as §2

[11] = target: T1, P450 3A5; assay: LC-APCI-MS metabolite analysis with P450 3A5; format: in vitro ADME; details: incubation with P450 3A5
In short: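 Reconstituted P450 3A5 was incubated with test compound and NADPH. Samples (900 pmol) were extracted with ethyl acetate, dried and taken up in 50% acetonitrile. Separation used C18 reverse phase with a water/acetonitrile gradient in 0.1% acetic acid, monitored by UV at 319 nm. Detection was positive-mode APCI on a linear ion trap, with full scans at m/z 100–2000 and data-dependent MS/MS.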

[12] = substrate BFC, reconstituted system

| Structure (SMILES) | % Activity Remaining ([1]; 0 min, +NADPH) [%] | % Activity Remaining ([1]; 0 min, -NADPH) [%] | % Activity Remaining ([1]; 20 min, +NADPH) [%] | % Activity Remaining ([1]; 20 min, -NADPH) [%] | loss in O-debenzylation activity [1] | Kinact (maximal rate of inactivation) [1, 12] [min⁻¹] | metabolite peak by LC-APCI-MS/UV 319 nm [2] | inactivation of dextromethorphan induced microsomes [3] | % P450 Remaining by reduced-CO spectrum ([4]; 0 min, +NADPH) [%] | % P450 Remaining by reduced-CO spectrum ([4]; 0 min, -NADPH) [%] | % P450 Remaining by reduced-CO spectrum ([4]; 20 min, +NADPH) [%] | % P450 Remaining by reduced-CO spectrum ([4]; 20 min, -NADPH) [%] | Residual Heme by HPLC ([4]; +NADPH) [%] | Residual Heme by HPLC ([4]; -NADPH) [%] | loss in heme [4] | formation of glutathione adducts [5] | Kinact (maximal rate of inactivation) [6] [min⁻¹] | Formation of 7-OH coumarin [7] [pmol/pmol P450/min] | inactivation of the BFC O-debenzylation activity of P450 3A5 [8] | inactivation of human liver microsomes [9] | other results |
| --- | --- | --- | --- | --- | --- | --- | --- | --- | --- | --- | --- | --- | --- | --- | --- | --- | --- | --- | --- | --- | --- |
| C#CCOc1ccc2ccc(=O)oc2c1 [CPE, 7-coumarin propargyl ether] | 85 ± 4 | 86 ± 5 | 50 ± 9 | 79 ± 3 | ~35% | 0.05 | No similar peak or any other metabolite peak was observed | did not show inactivation | 69 ± 5 | 69 ± 7 | 67 ± 4 | 67 ± 2 | 70 ± 11 | 100 ± 9 | approximately 30% | formation of CPE- and TFCPE-glutathione adducts | 0.014 | 48.1 ± 5 | no inactivation; also recorded: neither CPE nor TFCPE showed any effect; also recorded: do not affect the activity | did not show inactivation; also recorded: neither CPE nor TFCPE led to any inactivation | Formation of 7-OH coumarin [10]: 85.5 ± 7 pmol/pmol P450/min |
| C#CCOc1ccc2c(C(F)(F)F)cc(=O)oc2c1 [TFCPE, 7-(4-trifluoromethyl)coumarin propargyl ether] | 82 ± 5 | 88 ± 3 | 25 ± 3 | 79 ± 7 | approximately 55% | 0.04 | single metabolite peak eluting at 20.34 min | did not show inactivation | 75 ± 6 | 75 ± 4 | 43 ± 4 | 62 ± 2 | 61 ± 2 | 100 ± 4 | 40% | formation of CPE- and TFCPE-glutathione adducts | 0.04 | 97.2 ± 1 | no inactivation; also recorded: neither CPE nor TFCPE showed any effect; also recorded: do not affect the activity | did not show inactivation; also recorded: neither CPE nor TFCPE led to any inactivation | t1/2 [1, 12]: 16.5 min; loss in activity ([1]; with the -NADPH +TFCPE control): approximately 55%; t1/2 [6]: 17 min; metabolite by LC-APCI-MS [11]: did not result in any metabolite; Formation of 7-OH coumarin [10]: 78.8 ± 11 pmol/pmol P450/min |
